Assays:
[1] = Inhibition of starfish CDK1/cyclin B in presence of 15 uM ATP; design: species or system Marthasterias glacialis
[2] = target: Cyclin-dependent kinase 5/CDK5 activator 1 (Homo sapiens, UniProt Q00535); assay: (§1) Inhibition of mammalian CDK5/p25; format: protein-complex assay
Outline: (§2)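 Recombinant CDK5 and p25, each expressed in E. coli as GST fusions and affinity-purified on glutathione agarose, mixed in equal amounts. Phosphate incorporation onto P81 paper read by scintillation counting, blank subtracted. Activity taken as % of uninhibited. IC50 from dose-response curves.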

[3] = tested on: SH-SY5Y; assay: Survival of human SH-SY5Y cells at 25 uM by MTS reduction assay; format: functional, cell-based; conditions: for viability at 25 µM: Homo sapiens, SH-SY5Y, read-out: Survival
Outline: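 Viability was read by MTS reduction and expressed as percent of untreated cells, as the average ± SE of three independent measurements, representative of two independent experiments.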

[4] = tested on: SH-SY5Y; assay: Death of human SH-SY5Y cells at 25 uM after 48 hrs by LDH release assay; format: functional
Outline: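 SH-SY5Y human neuroblastoma cells were grown in DMEM with 2 mM L-glutamine, antibiotics and 10% FCS at 37 °C under 5% CO2. […] Lactate dehydrogenase release was measured 48 h after addition and expressed as percent cell death.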

[5] = tested on: SH-SY5Y; assay: Death of human SH-SY5Y cells in absence of 20 uM Q-VD-OPh by MTS reduction assay; format: functional, cell-based; conditions: Homo sapiens, SH-SY5Y; read-out: IC50
[6] = tested on: SH-SY5Y; assay: Death of human SH-SY5Y cells in presence of 20 uM Q-VD-OPh by MTS reduction assay; format: functional, cell-based; conditions: Homo sapiens, SH-SY5Y
[7] = tested on: SH-SY5Y; assay: Survival of human SH-SY5Y cells after 24 hrs by MTS reduction assay; format: functional, cell-based; conditions: Homo sapiens, SH-SY5Y, 24 h
[8] = tested on: SH-SY5Y; assay: Survival of human SH-SY5Y cells after 48 hrs by MTS reduction assay; format: functional, cell-based; conditions: Homo sapiens, SH-SY5Y, 48 h
[9] = target: Cyclin-dependent kinase 5/CDK5 activator 1 (Homo sapiens, UniProt Q00535+Q15078); assay: as §1; format: protein-complex assay; outline: as §2
Cyclin-dependent kinase 5/CDK5 activator 1 (Homo sapiens, UniProt Q00535+Q15078), sequence (Q00535 whole entry): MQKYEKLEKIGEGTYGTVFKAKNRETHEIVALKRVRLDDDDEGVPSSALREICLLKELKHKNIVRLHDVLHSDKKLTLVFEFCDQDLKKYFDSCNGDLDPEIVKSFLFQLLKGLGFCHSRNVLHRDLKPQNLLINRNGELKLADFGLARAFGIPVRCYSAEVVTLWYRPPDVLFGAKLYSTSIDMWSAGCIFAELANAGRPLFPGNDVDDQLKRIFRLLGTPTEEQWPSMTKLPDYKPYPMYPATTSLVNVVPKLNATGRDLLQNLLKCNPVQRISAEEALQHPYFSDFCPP
Cyclin-dependent kinase 5/CDK5 activator 1 (Homo sapiens, UniProt Q00535+Q15078), sequence (Q15078 whole entry): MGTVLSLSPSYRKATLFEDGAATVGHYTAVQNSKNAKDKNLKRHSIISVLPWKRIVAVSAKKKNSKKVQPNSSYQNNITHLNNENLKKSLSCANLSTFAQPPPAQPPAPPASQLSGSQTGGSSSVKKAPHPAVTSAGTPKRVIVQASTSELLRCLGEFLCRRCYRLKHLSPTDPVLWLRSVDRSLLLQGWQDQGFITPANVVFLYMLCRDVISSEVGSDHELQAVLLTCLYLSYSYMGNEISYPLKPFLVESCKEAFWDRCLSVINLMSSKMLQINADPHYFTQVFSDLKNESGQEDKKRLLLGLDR

Cyclin-dependent kinase 5/CDK5 activator 1 (Homo sapiens, UniProt Q00535), sequence (Q00535 whole entry, the tested form may be a part): as the sequence (Q00535 whole entry) above
Cyclin-dependent kinase 5/CDK5 activator 1 (Homo sapiens, UniProt Q00535), sequence (Q15078 whole entry, further chain, the tested form may be a part): as the sequence (Q15078 whole entry) above

Row | SMILES | IC50 [1] [µM] | IC50 [2] [µM] | viability at 25 µM [3] [%] | further results
1 | Cn1c(O)c(C2=Nc3ccccc3C2=O)c2cccc(Br)c21 | 100 | > 100 | 98 | 
2 | O=Nc1c(-c2c(O)[nH]c3c(I)cccc23)[nH]c2ccccc12 | 66 | 77 | 64 | 
3 | O=C1C(c2c(O)[nH]c3c(Cl)cccc23)=Nc2ccccc21 | > 10 | > 100 | 92 | 
4 | Cn1c(O)c(C2=Nc3ccccc3/C2=N\OCCn2ccnc2)c2cccc(Br)c21 | > 10 | > 10 | 85 | 
5 | CCN(CC)CCO/N=C1/C(c2c(O)n(C)c3c(Br)cccc23)=Nc2ccccc21.Cl | > 10 | > 10 |  | Survival [3]: 15%; Activity [4]: 58%; IC50 [5]: 18 µM; IC50 [6]: > 25 µM
6 | Cn1c(O)c(-c2[nH]c3ccccc3c2N=O)c2cccc(Cl)c21 | > 100 | > 100 | 94 | 
7 | CC(=O)O/N=C1/C(c2c(O)[nH]c3c(Br)cccc23)=Nc2ccccc21 | > 100 | > 100 | 61 | 
8 | Cn1c(O)c(C2=Nc3ccccc3/C2=N\OCCBr)c2cccc(Br)c21 | > 10 | > 10 | 99 | 
9 | CC(=O)O/N=C1\C(c2c(O)[nH]c3ccccc23)=Nc2ccccc21 |  | 0.7 | 36 | 
10 | CO/N=C1/C(c2c(O)n(C)c3c(Cl)cccc23)=Nc2ccccc21 | > 10 | > 100 | 99 | 
11 | CC(=O)O/N=C1/C(c2c(O)n(C)c3c(F)cccc23)=Nc2ccccc21 | > 10 | > 100 | 105 | 
12 | Cn1c(O)c(C2=Nc3ccccc3C2=O)c2cccc(I)c21 | > 10 | > 100 |  | Survival ([3]; sh-sy5y): 93%
13 | Cn1c(O)c(-c2[nH]c3ccccc3c2N=O)c2cccc(F)c21 | > 100 | > 100 | 99 | 
14 | O=Nc1c(-c2c(O)[nH]c3ccccc23)[nH]c2ccccc12 [INDIRUBIN-3-MONOXIME] |  |  | 27 | IC50 [7]: > 25 µM; IC50 [8]: 12 µM; Activity [4]: 33%; IC50 [5]: 13 µM; IC50 [6]: > 25 µM
15 | CO/N=C1/C(c2c(O)[nH]c3c(Br)cccc23)=Nc2ccccc21 | > 100 | > 100 | 97 | 
16 | CCN(CC)C(=O)O/N=C1/C(c2c(O)n(C)c3c(Br)cccc23)=Nc2ccccc21 | > 10 | > 10 | 105 | 
17 | CC(=O)O/N=C1/C(c2c(O)[nH]c3c(Cl)cccc23)=Nc2ccccc21 | > 10 | > 100 | 89 | 
18 | Oc1[nH]c2c(Br)cccc2c1C1=Nc2ccccc2/C1=N\OCCBr | > 100 | 25 | 87 | 
19 | CC(=O)O/N=C1/C(c2c(O)n(C)c3c(I)cccc23)=Nc2ccccc21 | > 10 | > 100 | 82 | 
20 | Cn1c(O)c(-c2[nH]c3ccccc3c2N=O)c2cccc(I)c21 | > 100 | > 100 | 74 | 
21 | CC(=O)O/N=C1/C(c2c(O)[nH]c3c(F)cccc23)=Nc2ccccc21 | 15 | > 100 | 39 | 
22 | Oc1[nH]c2c(Br)cccc2c1C1=Nc2ccccc2/C1=N\OCCN1CCOCC1 |  |  |  | IC50 [9]: > 10 µM; Survival [3]: 98%
23 | Oc1[nH]c2c(Br)cccc2c1C1=Nc2ccccc2/C1=N\OCCn1ccnc1 |  |  |  | IC50 [9]: > 10 µM; Survival [3]: 59%
24 | Cn1c(O)c(C2=Nc3ccccc3/C2=N\OCCN2CCOCC2)c2cccc(Br)c21 |  |  |  | IC50 [9]: > 10 µM; Survival [3]: 98%
25 | CC(=O)O/N=C1/C(c2c(O)n(C)c3c(Cl)cccc23)=Nc2ccccc21 | > 10 | > 100 | 96 | 

Row | SMILES | IC50 [1] [µM] | IC50 [2] [µM] | viability at 25 µM [3] [%] | further results
26 | CO/N=C1/C(c2c(O)[nH]c3c(I)cccc23)=Nc2ccccc21 | > 10 | > 100 | 84 | 
27 | CC(=O)O/N=C1/C(c2c(O)[nH]c3c(I)cccc23)=Nc2ccccc21 | > 10 | > 100 | 67 | 
28 | CO/N=C1/C(c2c(O)[nH]c3c(F)cccc23)=Nc2ccccc21 | > 10 | > 100 | 105 | 
29 | CC(=O)O/N=C1/C(c2c(O)n(C)c3c(Br)cccc23)=Nc2ccccc21 | 70 | > 100 | 95 | 
30 | O=C1C(c2c(O)[nH]c3c(I)cccc23)=Nc2ccccc21 | > 10 | > 100 | 96 | 
31 | Cn1c(O)c(C2=Nc3ccccc3C2=O)c2cccc(F)c21 | > 10 | > 100 | 101 | 
32 | CO/N=C1/C(c2c(O)n(C)c3c(I)cccc23)=Nc2ccccc21 | > 10 | > 100 | 99 | 
33 | CO/N=C1/C(c2c(O)[nH]c3c(Cl)cccc23)=Nc2ccccc21 | > 10 | > 100 | 97 | 
34 | Cn1c(O)c(-c2[nH]c3ccccc3c2N=O)c2cccc(Br)c21 | > 100 | > 100 | 84 | 
35 | Cl.Cn1c(O)c(C2=Nc3ccccc3/C2=N\OCCN2CCOCC2)c2cccc(Br)c21 | > 10 | > 10 | 90 | 
36 | O=C1C(c2c(O)[nH]c3c(F)cccc23)=Nc2ccccc21 | 10 | ≥ 10 | 70 | 
37 | O=Nc1c(-c2c(O)[nH]c3c(F)cccc23)[nH]c2ccccc12 | 1.5 | 0.51 | 46 | 
38 | Cn1c(O)c(C2=Nc3ccccc3C2=O)c2ccccc21 | 100 |  | 98 | 
39 | O=C1Nc2ccccc2/C1=C1/Nc2ccccc2C1=O [INDIRUBIN] |  |  | 104 | 
40 | O=C1Nc2cc(Br)ccc2/C1=C1/Nc2ccccc2/C1=N\O [6BIO] |  |  | 5 | Activity [4]: 80%
41 | CO/N=C1/C(c2c(O)n(C)c3c(F)cccc23)=Nc2ccccc21 | > 10 | > 100 | 107 | 
42 | O=C1C(c2c(O)[nH]c3c(Br)cccc23)=Nc2ccccc21 | > 100 | > 100 | 92 | 
43 | O=C1Nc2ccc(Br)cc2/C1=C1/Nc2ccccc2/C1=N\O [INDIRUBIN 2] | 0.045 | 0.028 | 13 | IC50 [7]: 18 µM; IC50 [8]: 12 µM; Activity [4]: 59%; IC50 [5]: 13 µM; IC50 [6]: 23 µM
44 | CO/N=C1\C(c2c(O)[nH]c3ccccc23)=Nc2ccccc21 | 1.4 | 0.4 | 86 | 
45 | Cl.Oc1[nH]c2c(Br)cccc2c1C1=Nc2ccccc2/C1=N\OCCN1CCOCC1 | > 100 | > 10 |  | Survival [3]: 76%
46 | CO/N=C1/C(c2c(O)n(C)c3c(Br)cccc23)=Nc2ccccc21 | > 100 | > 100 | 100 | 
47 | CCN(CC)C(=O)O/N=C1/C(c2c(O)[nH]c3c(Br)cccc23)=Nc2ccccc21 | > 100 | > 100 | 106 | 
48 | Cn1c(O)c(C2=Nc3ccccc3C2=O)c2cccc(Cl)c21 | > 10 | > 100 | 94 | 
49 | Cn1c(O)c(-c2[nH]c3ccccc3c2N=O)c2ccccc21 | 73 |  | 100 | 

— ChEMBL document CHEMBL1137414, “3'-Substituted 7-halogenoindirubins, a new class of cell death inducing agents” (J Med Chem, 2006)
